Data: ChEMBL document CHEMBL2311366, “MMP inhibition by barbiturate homodimers” (Bioorg Med Chem Lett, 2013)
The source made the active and inactive calls. The calls are words filed in the database; no cut-off is given here.

Columns and labels:
Neutrophil collagenase = Neutrophil collagenase (Homo sapiens, UniProt P22894); experiment: Inhibition of human recombinant MMP-8 after 45 mins by fluorogenic assay
How it was run: (§1)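 Human recombinant enzymes in a fluorogenic activity assay. Test concentrations 0.01–10,000 nM, 45 min incubation. IC50 reported as mean SEM of at least three independent experiments.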

[1] = biological target: T1, Interstitial collagenase (Homo sapiens) (UniProt P03956); experiment: Inhibition of human recombinant MMP-1 at 10 uM after 45 mins by fluorogenic assay
T1 sequence (whole entry): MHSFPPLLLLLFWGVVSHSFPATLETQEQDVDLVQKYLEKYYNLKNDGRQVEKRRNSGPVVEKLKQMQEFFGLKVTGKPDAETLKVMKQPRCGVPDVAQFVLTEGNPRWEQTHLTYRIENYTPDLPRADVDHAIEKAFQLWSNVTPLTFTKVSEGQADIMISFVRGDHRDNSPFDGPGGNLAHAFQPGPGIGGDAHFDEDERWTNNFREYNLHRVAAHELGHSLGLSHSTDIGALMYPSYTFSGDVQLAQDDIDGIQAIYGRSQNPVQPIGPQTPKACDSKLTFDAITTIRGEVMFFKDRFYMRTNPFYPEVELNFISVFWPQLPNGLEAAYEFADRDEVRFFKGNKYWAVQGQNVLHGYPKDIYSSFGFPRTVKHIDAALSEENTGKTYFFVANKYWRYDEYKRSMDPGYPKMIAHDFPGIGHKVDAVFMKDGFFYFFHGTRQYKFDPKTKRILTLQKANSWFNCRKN

Collagenase 3 = Collagenase 3 (Homo sapiens, UniProt P45452); experiment: Inhibition of human recombinant MMP-13 after 45 mins by fluorogenic assay; how it was run: as §1
[2] = Metabolic stability in human duodenal fluid assessed as compound remaining at 6 hrs; type: ADME; conditions: read-out: Stability
How it was run: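 Incubation at 37 °C in simulated human duodenal fluid. Remaining compound was measured by RP HPLC as a function of time.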

Chain of Neutrophil collagenase (P22894 whole entry): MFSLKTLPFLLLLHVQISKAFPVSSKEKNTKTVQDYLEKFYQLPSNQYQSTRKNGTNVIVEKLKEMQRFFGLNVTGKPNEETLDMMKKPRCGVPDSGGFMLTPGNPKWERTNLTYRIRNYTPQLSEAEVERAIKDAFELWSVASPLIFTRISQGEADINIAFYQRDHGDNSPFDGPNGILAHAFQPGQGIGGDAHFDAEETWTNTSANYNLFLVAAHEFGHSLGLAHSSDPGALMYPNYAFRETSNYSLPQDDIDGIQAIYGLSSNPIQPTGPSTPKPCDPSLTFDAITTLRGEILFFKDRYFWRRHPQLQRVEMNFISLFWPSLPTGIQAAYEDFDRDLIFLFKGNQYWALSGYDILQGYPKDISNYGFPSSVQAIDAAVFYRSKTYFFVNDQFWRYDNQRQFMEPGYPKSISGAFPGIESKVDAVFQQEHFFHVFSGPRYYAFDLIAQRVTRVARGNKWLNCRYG

SMILES | IC50 (Neutrophil collagenase) [nM] | inhibition [1] | IC50 (Collagenase 3) [nM] | remaining at 6 h [2] [%]
O=C1NC(=O)C(c2ccc(Oc3ccccc3)cc2)(N2CCCN(C(=O)CCCCCCCCCCCCC(=O)N3CCCN(C4(c5ccc(Oc6ccccc6)cc5)C(=O)NC(=O)NC4=O)CC3)CC2)C(=O)N1 | 217 | inactive | 70 | –
O=C1NC(=O)C(c2ccc(Oc3ccccc3)cc2)(N2CCCN(C(=O)CCCCCC(=O)N3CCCN(C4(c5ccc(Oc6ccccc6)cc5)C(=O)NC(=O)NC4=O)CC3)CC2)C(=O)N1 | 117 | inactive | 648 | –
O=C1NC(=O)C(c2ccc(Oc3ccccc3)cc2)(N2CCCN(C(=O)CCCCCCCC(=O)N3CCCN(C4(c5ccc(Oc6ccccc6)cc5)C(=O)NC(=O)NC4=O)CC3)CC2)C(=O)N1 | 98 | inactive | 44 | –
O=C1NC(=O)C(c2ccc(Oc3ccccc3)cc2)(N2CCCN(C(=O)CCCC(=O)N3CCCN(C4(c5ccc(Oc6ccccc6)cc5)C(=O)NC(=O)NC4=O)CC3)CC2)C(=O)N1 | 85 | inactive | 164 | > 50
O=C1NC(=O)C(c2ccc(Oc3ccccc3)cc2)(N2CCCN(C(=O)CCCCCCCCCCCCCCC(=O)N3CCCN(C4(c5ccc(Oc6ccccc6)cc5)C(=O)NC(=O)NC4=O)CC3)CC2)C(=O)N1 | 282 | inactive | 134 | –
CCCCCCCCCCCCCC(=O)N1CCCN(C2(c3ccc(Oc4ccccc4)cc3)C(=O)NC(=O)NC2=O)CC1 | – | inactive | – | –
O=C1NC(=O)C(c2ccc(Oc3ccccc3)cc2)(N2CCCN(C(=O)c3ccc(C(=O)N4CCCN(C5(c6ccc(Oc7ccccc7)cc6)C(=O)NC(=O)NC5=O)CC4)cc3)CC2)C(=O)N1 | 46 | inactive | 23 | –
O=C1NC(=O)C(c2ccc(Oc3ccccc3)cc2)(N2CCCN(C(=O)CCC(=O)N3CCCN(C4(c5ccc(Oc6ccccc6)cc5)C(=O)NC(=O)NC4=O)CC3)CC2)C(=O)N1 | 44 | inactive | 11 | –
O=C1NC(=O)C(c2ccc(Oc3ccccc3)cc2)(N2CCCN(C(=O)CCCCCCCCC(=O)N3CCCN(C4(c5ccc(Oc6ccccc6)cc5)C(=O)NC(=O)NC4=O)CC3)CC2)C(=O)N1 | 91 | inactive | 106 | –
O=C1NC(=O)C(c2ccc(Oc3ccccc3)cc2)(N2CCCN(C(=O)CCCCCCCCCCC(=O)N3CCCN(C4(c5ccc(Oc6ccccc6)cc5)C(=O)NC(=O)NC4=O)CC3)CC2)C(=O)N1 | 125 | inactive | 104 | –
O=C1NC(=O)C(c2ccc(Oc3ccccc3)cc2)(N2CCCN(C(=O)CCCCCCCCCCCCCCCCCCCCC(=O)N3CCCN(C4(c5ccc(Oc6ccccc6)cc5)C(=O)NC(=O)NC4=O)CC3)CC2)C(=O)N1 | 162 | inactive | 225 | –
O=C1NC(=O)C(c2ccc(Oc3ccccc3)cc2)(N2CCCN(C(=O)CCCCC(=O)N3CCCN(C4(c5ccc(Oc6ccccc6)cc5)C(=O)NC(=O)NC4=O)CC3)CC2)C(=O)N1 | 60 | inactive | 23 | –
CCCC(=O)N1CCCN(C2(c3ccc(Oc4ccccc4)cc3)C(=O)NC(=O)NC2=O)CC1 | – | inactive | – | –
O=C1NC(=O)C(c2ccc(Oc3ccccc3)cc2)(N2CCCN(C(=O)CCCCCCC(=O)N3CCCN(C4(c5ccc(Oc6ccccc6)cc5)C(=O)NC(=O)NC4=O)CC3)CC2)C(=O)N1 | 88 | inactive | 155 | –
